Tested on: HEK-293T
Test: Multiplex assay against HEK293T
Format: toxicity, cell-based
Settings: human
Summary of the method: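 Live cells carried four stains from seeding: Hoechst33342, BioTracker Green Microtubule Cytoskeleton Dye, MitoTracker Red and Annexin V Alexa Fluor 680. They were imaged on a CQ1 microscope at 37°C and 5% CO2 after compound addition. Using CellPathfinder machine-learning gating, cells were split into Hoechst high-intensity objects or normal cells, normal cells into healthy, pyknosed or fragmented nuclei, and pyknosed cells into mitotic or apoptotic; tubulin, mitochondrial-mass and membrane-permeability phenotypes are per cents of healthy-nucleus cells.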

[1] = 12 h, 1 µM, compound concentration 1 uM, replicate 1
[2] = 12 h, 1 µM, compound concentration 1 uM, replicate 2
[3] = 12 h, 10 µM, compound concentration 10 uM, replicate 1
[4] = 12 h, 10 µM, compound concentration 10 uM, replicate 2
[5] = 24 h, 1 µM, compound concentration 1 uM, replicate 1
[6] = 24 h, 1 µM, compound concentration 1 uM, replicate 2
[7] = 24 h, 10 µM, compound concentration 10 uM, replicate 1
[8] = 24 h, 10 µM, compound concentration 10 uM, replicate 2
[9] = 48 h, 1 µM, compound concentration 1 uM, replicate 1
[10] = 48 h, 1 µM, compound concentration 1 uM, replicate 2
[11] = 48 h, 10 µM, compound concentration 10 uM, replicate 1
[12] = 48 h, 10 µM, compound concentration 10 uM, replicate 2

O=C1[C@H](Cc2ccc(O)cc2)N2C(=O)CCN(C(=O)NCc3ccccc3)[C@H]2CN1Cc1cccc2ccccc12
Population Apoptotic (%) [1]: 44%
Population Fragmented Nuclei (%) [1]: 6%
Population Healthy Nuclei (%) [1]: 80%
Population Hoechst High Intensity Objects (%) [1]: 6%
Population Membrane Permeable-Phenotype (%) [1]: 0%
Population Mitochondria Different-Phenotype (%) [1]: 54%
Population Mitotic Cells (%) [1]: 55%
Population Normal (%) [1]: 93%
Population Pyknosed Nuclei (%) [1]: 12%
Population Tubulin-Different-Phenotype (%) [1]: 46%
Total Cell Count [1]: 374
Population Apoptotic (%) [2]: 46%
Population Fragmented Nuclei (%) [2]: 7%
Population Healthy Nuclei (%) [2]: 78%
Population Hoechst High Intensity Objects (%) [2]: 8%
Population Mitochondria Different-Phenotype (%) [2]: 68%
Population Mitotic Cells (%) [2]: 53%
Population Normal (%) [2]: 91%
Population Pyknosed Nuclei (%) [2]: 13%
Population Tubulin-Different-Phenotype (%) [2]: 33%
Total Cell Count [2]: 259
Population Apoptotic (%) [3]: 68%
Population Fragmented Nuclei (%) [3]: 5%
Population Healthy Nuclei (%) [3]: 74%
Population Hoechst High Intensity Objects (%) [3]: 11%
Population Membrane Permeable-Phenotype (%) [3]: 0%
Population Mitochondria Different-Phenotype (%) [3]: 90%
Population Mitotic Cells (%) [3]: 31%
Population Normal (%) [3]: 88%
Population Pyknosed Nuclei (%) [3]: 20%
Population Tubulin-Different-Phenotype (%) [3]: 76%
Total Cell Count [3]: 340
Population Apoptotic (%) [4]: 60%
Population Healthy Nuclei (%) [4]: 82%
Population Hoechst High Intensity Objects (%) [4]: 14%
Population Mitochondria Different-Phenotype (%) [4]: 93%
Population Mitotic Cells (%) [4]: 40%
Population Normal (%) [4]: 85%
Population Pyknosed Nuclei (%) [4]: 11%
Population Tubulin-Different-Phenotype (%) [4]: 67%
Total Cell Count [4]: 257
Population Apoptotic (%) [5]: 23%
Population Fragmented Nuclei (%) [5]: 7%
Population Healthy Nuclei (%) [5]: 80%
Population Hoechst High Intensity Objects (%) [5]: 7%
Population Membrane Permeable-Phenotype (%) [5]: 0%
Population Mitochondria Different-Phenotype (%) [5]: 49%
Population Mitotic Cells (%) [5]: 76%
Population Normal (%) [5]: 92%
Population Pyknosed Nuclei (%) [5]: 11%
Population Tubulin-Different-Phenotype (%) [5]: 38%
Total Cell Count [5]: 470
Population Apoptotic (%) [6]: 55%
Population Fragmented Nuclei (%) [6]: 8%
Population Healthy Nuclei (%) [6]: 77%
Population Hoechst High Intensity Objects (%) [6]: 8%
Population Mitochondria Different-Phenotype (%) [6]: 47%
Population Mitotic Cells (%) [6]: 45%
Population Normal (%) [6]: 91%
Population Pyknosed Nuclei (%) [6]: 14%
Population Tubulin-Different-Phenotype (%) [6]: 24%
Total Cell Count [6]: 305
Population Apoptotic (%) [7]: 68%
Population Fragmented Nuclei (%) [7]: 7%
Population Healthy Nuclei (%) [7]: 75%
Population Hoechst High Intensity Objects (%) [7]: 11%
Population Membrane Permeable-Phenotype (%) [7]: 0%
Population Mitochondria Different-Phenotype (%) [7]: 94%
Population Mitotic Cells (%) [7]: 31%
Population Normal (%) [7]: 88%
Population Pyknosed Nuclei (%) [7]: 16%
Population Tubulin-Different-Phenotype (%) [7]: 65%
Total Cell Count [7]: 278
Population Apoptotic (%) [8]: 74%
Population Fragmented Nuclei (%) [8]: 9%
Population Healthy Nuclei (%) [8]: 77%
Population Hoechst High Intensity Objects (%) [8]: 14%
Population Mitochondria Different-Phenotype (%) [8]: 95%
Population Mitotic Cells (%) [8]: 25%
Population Normal (%) [8]: 85%
Population Pyknosed Nuclei (%) [8]: 12%
Population Tubulin-Different-Phenotype (%) [8]: 70%
Total Cell Count [8]: 249
Population Apoptotic (%) [9]: 30%
Population Fragmented Nuclei (%) [9]: 14%
Population Healthy Nuclei (%) [9]: 78%
Population Hoechst High Intensity Objects (%) [9]: 4%
Population Membrane Permeable-Phenotype (%) [9]: 0%
Population Mitochondria Different-Phenotype (%) [9]: 34%
Population Mitotic Cells (%) [9]: 69%
Population Normal (%) [9]: 95%
Population Pyknosed Nuclei (%) [9]: 6%
Population Tubulin-Different-Phenotype (%) [9]: 26%
Total Cell Count [9]: 730
Population Apoptotic (%) [10]: 50%
Population Fragmented Nuclei (%) [10]: 11%
Population Healthy Nuclei (%) [10]: 81%
Population Hoechst High Intensity Objects (%) [10]: 3%
Population Mitochondria Different-Phenotype (%) [10]: 29%
Population Mitotic Cells (%) [10]: 50%
Population Normal (%) [10]: 96%
Population Pyknosed Nuclei (%) [10]: 7%
Population Tubulin-Different-Phenotype (%) [10]: 19%
Total Cell Count [10]: 472
Population Apoptotic (%) [11]: 71%
Population Fragmented Nuclei (%) [11]: 8%
Population Healthy Nuclei (%) [11]: 79%
Population Hoechst High Intensity Objects (%) [11]: 10%
Population Membrane Permeable-Phenotype (%) [11]: 0%
Population Mitochondria Different-Phenotype (%) [11]: 94%
Population Mitotic Cells (%) [11]: 28%
Population Normal (%) [11]: 89%
Population Pyknosed Nuclei (%) [11]: 11%
Population Tubulin-Different-Phenotype (%) [11]: 63%
Total Cell Count [11]: 297
Population Apoptotic (%) [12]: 57%
Population Fragmented Nuclei (%) [12]: 11%
Population Healthy Nuclei (%) [12]: 73%
Population Hoechst High Intensity Objects (%) [12]: 20%
Population Mitochondria Different-Phenotype (%) [12]: 88%
Population Mitotic Cells (%) [12]: 42%
Population Normal (%) [12]: 79%
Population Pyknosed Nuclei (%) [12]: 14%
Population Tubulin-Different-Phenotype (%) [12]: 72%
Total Cell Count [12]: 232

Source: ChEMBL document CHEMBL5058577, “EUbOPEN Chemogenomics Library 2 (Multiplex)” (2022)
